These results are taken from ChEMBL document CHEMBL1139885, “De novo parallel design, synthesis and evaluation of inhibitors against the reverse transcriptase of human immunodeficiency virus type-1 and drug-resistant variants” (J Med Chem, 2007).

Active and inactive are the calls of the source. No cut-off for these calls is given here.

Broadly, the IC50 is the point on the concentration scale where inhibition reaches its midpoint. For orientation: CC50 means the concentration giving 50% cytotoxicity. Low readings indicate harm at low concentration, high ones better tolerance by the cells.

Data set [1] addresses T1, Human immunodeficiency virus type 1 reverse transcriptase (Human immunodeficiency virus 1, UniProt Q72547). Description: Inhibition of DNA polymerase activity of HIV1 reverse transcriptase.
Data set [2] is described as follows: Inhibition of RNase H activity of HIV1 reverse transcriptase. More on the design: species or system Human immunodeficiency virus 1. Summed up:
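FRET assay: RT (6 nM) with fluorescein-RNA/DNA-dabcyl hybrid substrate, 1 mM DTT, ± inhibitor; fluorescence read after 30 min at 37 °C. Triplicates; IC50 interpolated from dose-response curves.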

A short description of data set [3]: Cytotoxicity against Jurkat cells by XTT assay. The data set is classed as cell-based. The conditions noted are these: human. Put shortly: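 Jurkat cells; XTT read-out, absorbance 450 nm with 620 nm reference. CC50 = concentration reducing viability by 50% versus inhibitor-free control.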
Background: Tetrazolium assays rely on reduction of a dye to a coloured formazan, in cell work by metabolically active cells.

Data set [4] deals with Human immunodeficiency virus type 1 reverse transcriptase (Human immunodeficiency virus 1) (UniProt Q72547). Description: Inhibition of reverse transcriptase binding to DNA assessed as formation of RT-DNA complex by gel mobility shift assay. Summed up:
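RT 1.5 pmol preincubated 10 min at 4 °C with compound at 250 and 625 µM final. Then 0.12 pmol 5'-32P-labeled 54-nt duplex DNA added, in 10 mM HEPES, 30 mM ammonium sulfate, 0.25 mM DTT, 0.1 mg/mL BSA, pH 8.0; 10 min 32 °C. Run on nondenaturing 6.5% polyacrylamide gel, TBE, 4 °C; autoradiography.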

In data set [5] the test system is Human immunodeficiency virus 1. Briefly: Inhibition of DNA polymerase activity of reverse transcriptase pre-incubated with drug assessed as impairment of primer elongation by DNA polymerase primer-extension assay. Put shortly:
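Primer extension: 5′-32P-labelled 15-mer primed on circular φX174am3 template (4 nM T/P). RT (1.6 nM) preincubated 30 min on ice, with inhibitor before T/P addition, or with T/P for 5 min before inhibitor. Buffer 6.6 mM Tris-HCl pH 8.0, 4 mM DTT, 6 mM MgCl2, 33 mM NaCl, BSA, 20 µM each dNTP. Run 30 min at 37 °C; products resolved on gel and viewed by autoradiography.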

Data set [6] has as its target T1, Human immunodeficiency virus type 1 reverse transcriptase. Briefly: Inhibition of HIV1 wild type p66/p51 reverse transcriptase. Put shortly:
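BH-10-derived p66/p51 RT, C-terminal His6 on p66, expressed in bacteria, Ni-NTA then cation exchange purified. Substrate mix: 50 µg/mL poly(rA)·oligo(dT)12-18, 50 µM dTTP, [3H]dTTP; 30 min 37 °C.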

Data set [7] in a line: Inhibition of drug-resistant reverse transcriptase […] mutant. More on the design: species or system Human immunodeficiency virus 1.
The nature of data set [8]: Inhibition of drug-resistant reverse transcriptase L100I-K103 mutant. On the set-up: species or system Human immunodeficiency virus 1. Put shortly: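 p66/p66 homodimer HIV-1 RT double mutant (His-tagged, E. coli-expressed, Ni-NTA purified). DNA polymerase activity: [3H]dTTP incorporation into poly(rA)n·oligo(dT)12-18. DMSO serial dilutions of inhibitor plus 14 ng RT in Tris-HCl pH 7.5/KCl/MgCl2, 10 min on ice, then substrate added, 30 min at 37 °C, scintillation counting. IC50 from a four-parameter logistic fit, from at least two experiments.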

With `NC(=O)c1[nH]cnc1-c1cccc(C(=O)c2ccccc2)c1`, in data set [1], the IC50 is above 312 µM.
Still for that read-out and setting: the same measure for `N#CCC(=O)c1ccc(Cl)c(Br)c1`: above 312 µM.
Same read-out and setting: the same measure for `NC(=O)CC(=O)c1cccc(C(=O)c2ccccc2)c1`: above 312 µM.
In the case of `NC(=O)c1scnc1-c1cccc(C(=O)c2ccccc2)c1`, the figures for the IC50 in data set [1] and in data set [2] were 16.3 µM and 77 µM, respectively. In data set [3], this molecule had a CC50 above 312 µM.
Take `N#CCC(=O)Cc1cccc(I)c1`: in data set [4], the result was inactive. Also, in data set [5], the outcome was Active. Further, the half-maximal inhibitory concentration (IC50) in data set [1] is 3.5 µM; in data set [2] it was 20 µM; in data set [6] it was 3.5 µM; in data set [7], 9.9 µM; in data set [8], 9.4 µM. In data set [3], this molecule had a CC50 of 247 µM.
As for `N#CCC(=O)c1cccc(C(=O)c2ccccc2)c1`, the figures for the IC50 in data set [1] and in data set [2] were 9.8 µM and 98 µM, respectively. The molecule also showed a cytotoxic concentration (CC50) in data set [3] of 251 µM.
On the same counts, the results for `NC(=O)c1sc(N)nc1-c1cccc(Cl)c1` are 54.4 µM, above 312 µM and above 312 µM.
Consider `C[C@@H]1CC=C2[C@@H](CCC[C@@]2(C)CC[C@@]2(C)C3=CCCC(C)(C)[C@H]3CC[C@@H]2C)[C@]1(C)Cc1cc(OS(=O)(=O)O)ccc1OS(=O)(=O)O`, for which the result in data set [4] was Active.
With `NC(=O)c1[nH]cnc1-c1ccccc1`, in data set [1], 300 µM corresponded to half-maximal inhibition (IC50).
As for `Cc1ccnc2c1NC(=O)c1cccnc1N2C1CC1`, the result in data set [4] was inactive. In addition, the result in data set [5] was Active.
Consider `NC(=O)c1scnc1-c1ccccc1`, for which, in data set [1], the concentration for half-maximal inhibition (IC50) came out at 283 µM.
Regarding `NC(=O)c1sc(N)nc1-c1ccccc1`, the IC50 in data set [1] is 80.7 µM; in data set [2], above 312 µM. The CC50 in data set [3] is above 312 µM.
As for `NC(=O)c1sc(N)nc1-c1cccc(-c2ccccc2)c1`, the results for the IC50 in data set [1] and in data set [2] were 59.2 µM and 249 µM, respectively. The molecule further gave a CC50 in data set [3] of 244 µM.
On the same counts, the results for `CCOP(=O)(OCC)Oc1cccc(C(=O)CC#N)c1` are 64.3 µM, 112 µM and above 312 µM.
The molecule `NC(=O)c1scnc1-c1cccc(-c2ccccc2)c1` had an IC50 in data set [1] above 312 µM.
On the same count and under the same terms, the same measure for `NC(=O)c1scnc1-c1ccc(Cl)c(Br)c1`: 87.5 µM; for `N#CCC(=O)c1cccc(I)c1`: above 312 µM; for `NC(=O)c1sc(N)nc1-c1cccc(I)c1`: 125 µM.
As to `NC(=O)c1sc(N)nc1-c1cccc(C(=O)c2ccccc2)c1`, the IC50 in data set [1] is 44.1 µM; in data set [2] it was above 312 µM. Also, the CC50 in data set [3] is above 312 µM.
`NC(=O)c1[nH]cnc1-c1cccc(-c2ccccc2)c1` had an IC50 in data set [1] above 312 µM.
On to `NC(=O)c1[nH]cnc1-c1cccc(Cl)c1`, for which the IC50 was 79.8 µM in data set [1] and above 312 µM in data set [2]. In data set [3], the CC50 is above 312 µM.
In the case of `NC(=O)c1scnc1-c1cccc(I)c1`, the IC50 in data set [1] is above 312 µM.
In data set [1], `NC(=O)CC(=O)c1cccc(-c2ccccc2)c1` displayed an IC50 above 312 µM.
Still for that read-out and setting: the same measure for `NC(=O)c1sc(N)nc1-c1ccc(Cl)c(Br)c1`: 118 µM.
Take `NC(=O)c1[nH]cnc1-c1ccc(Cl)c(Br)c1`: the result in data set [4] was inactive. The IC50 in data set [1] was determined as 9.9 µM; in data set [2] it was 41 µM; in data set [6] it was 9.9 µM; in data set [7], 26.4 µM; in data set [8], 19.8 µM. The same molecule yielded a CC50 in data set [3] of 213 µM.
On to `N#CCC(=O)c1cccc(-c2ccccc2)c1`, for which the IC50 in data set [1] stood at 33.4 µM; in data set [2] it was 84 µM. In data set [3], this molecule had a half-maximal cytotoxic concentration (CC50) of 233 µM.
For `N#CCC(=O)c1cccc(Cl)c1`, the half-maximal inhibitory concentration (IC50) in data set [1] turned out to be 4.1 µM; in data set [2] it was 28 µM. The CC50 in data set [3] was above 312 µM.
On the same counts, the results for `NC(=O)CC(=O)c1cccc(I)c1` are 29.6 µM, above 312 µM and above 312 µM.
As for `NC(=O)CC(=O)c1cccc(Cl)c1`, the IC50 in data set [1] was above 312 µM.
